Source: PubChem (The Scripps Research Institute Molecular Screening Center)
In the library only some 1.3% were active in any assay of this set; here they are far more common.
NR2E3 ag-1: inhibitors of NR2E3-RetCOR corepressor binding, primary screen, NR2E3 agonist project, biochemical, TR-FRET, GST-NR2E3, biotin-RetCOR. Photoreceptor-specific nuclear receptor (Homo sapiens), Q9Y5X4. 1536-well. inhibition of corepressor binding, % at 4.78 µM. 320,000 tested, 0.12% active;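 active = percent inhibition above the cutoff of mean plus 3 SD of all tested compounds, set per screening campaign, cut at about 20% in these data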;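 note: 0% = DMSO wells and 100% = biotin wells as full block of FRET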
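Material – GST-tagged NR2E3 plus biotinylated RetCOR corepressor · Quantity – NR2E3 fusion 1.35 nM · Times – 5 h incubation at 4 °C · Medium – pH 7.5 Tris-based buffer · Technique – TR-FRET, Eu(K)-anti-GST donor, streptavidin-D2 acceptor, ex 340, em 617/671 nm · Benchmarks – high control biotin, low control 0.6% DMSO · Format – 1536-well plates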
PP1 inh: PP1-alpha phosphatase inhibitors, primary screen, counter-screen for PP5 inhibitor project, biochemical, fluorescence, OMFP substrate, single point; inhibition, % at 6.7 µM; Serine/threonine-protein phosphatase PP1-alpha catalytic subunit (Homo sapiens), P62136; 320,000 tested, 0.9% active; purified PP1alpha;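 active = inhibition above the mean inhibition of all tested compounds plus 3 SD, computed separately for each screening campaign, cut at about 15% in these data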
Target sequence (P62136 whole entry, looked up): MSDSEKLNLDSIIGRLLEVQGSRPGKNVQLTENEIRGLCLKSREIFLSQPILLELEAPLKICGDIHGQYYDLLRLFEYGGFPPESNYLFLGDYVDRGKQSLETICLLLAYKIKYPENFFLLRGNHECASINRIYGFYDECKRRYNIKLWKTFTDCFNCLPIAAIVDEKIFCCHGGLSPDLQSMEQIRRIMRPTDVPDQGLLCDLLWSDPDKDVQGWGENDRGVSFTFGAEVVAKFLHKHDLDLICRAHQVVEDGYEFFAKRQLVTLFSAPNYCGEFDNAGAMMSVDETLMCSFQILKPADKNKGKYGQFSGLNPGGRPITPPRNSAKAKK
NR2E3 ag-2: NR2E3 agonists in two-hybrid cells, primary screen, cell-based, luminescence, CHO-S, Gal4-NCOR/VP16-NR2E3; Photoreceptor-specific nuclear receptor (Homo sapiens), Q9Y5X4; luciferase; inhibition of corepressor binding, % at 3.98 µM; 360,000 tested, 0.35% active; AID 602229, 2012;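 active = inhibition above the mean of all tested compounds plus 3 SD, cut at about 70% in these data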;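 note: 0% = DMSO with NR2E3 transfected cells and 100% = cells lacking NR2E3 construct; higher means lower luciferase signal from less NR2E3 corepressor binding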
PP5 primary: PP5 phosphatase inhibitors, primary screen, biochemical, fluorescence; inhibition, % at 6.7 µM; 320,000 tested, 0.18% active; purified PP5c, OMFP substrate fluorescence; Serine/threonine-protein phosphatase 5 (Homo sapiens), P53041;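 active = inhibition above the campaign's mean inhibition across all tested compounds plus 3 SD, cut at about 9.5% in these data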;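 note: 0% = DMSO only and 100% = 100 µM cantharidin control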
Starred values were filed as active, the others as inactive; . = no result given.

SMILES | NR2E3 ag-1 | PP1 inh | NR2E3 ag-2 | PP5 primary
O=C(c1cc2sccc2n1Cc1ccccc1)N1CCN(c2nc3ccccc3s2)CC1 | 3 | 15* | 80* | 2
Cc1ccc(C(=O)N2CCN(c3ccc(NC(=S)NC(=O)Cc4ccccc4)cc3)CC2)cc1 | 1 | 14 | 72* | 2
O=c1cc(C(F)(F)F)[nH]c2c(C(F)(F)F)cccc12 | 4 | 1 | 101* | 0
COc1ccc(NC(C)=O)cc1NC(=O)c1ccc(C#N)cc1 | -1 | -1 | 9 | 2
COc1cccc(CC(=O)n2nc(N)c3cc4ccc(OC)cc4nc32)c1 | 1 | 1 | -5 | 2
CC(Oc1ccc(Cl)cc1Cl)C(=O)NC1=NN(c2ccccc2)C(=O)C1 (centres undefined) | 2 | 17* | -8 | 4
CC(=O)Nc1ccc(NC(=O)C(C)OC(=O)C2(c3ccccc3F)CCCC2)cc1 (centres undefined) | 3 | -2 | -4 | 2
CC(=O)c1c(C)[nH]c(C(=O)COc2cc(C)cc(C)c2)c1C | 1 | 0 | 15 | 0
Cc1[nH]n(-c2ccccc2)c(=O)c1/C=N/Nc1nncc(-c2ccccc2)n1 | -2 | 17* | -58 | 1
COc1cc(Cl)ccc1OCc1cc(C(=O)N2CCN(C3CCCCC3)CC2)no1 | . | . | -50 | .
Cc1nc2c(C(=O)NCCC(C)C)c[nH]n2c(=O)c1Cl | -4 | 3 | -4 | -1
CCc1ccc(Cc2cnc(NC(=O)C3=NCCN3)s2)cc1 | -3 | 17* | -55 | -1
Cc1occc1C(=O)NN1C(=O)C2C3CCC(O3)C2C1=O (centres undefined) | -2 | 4 | -8 | 2
CCC(Oc1ccccc1C)C(=O)N1CCCN(C)CC1 (centres undefined) | 3 | -7 | -10 | -1
C#CCn1c(=NC(=O)c2ccc(Br)s2)sc2cccc(OC)c21 | -23 | 16* | -71 | 0
O=C(CCS(=O)(=O)c1ccc(F)cc1)Nc1nc(-c2ccncc2)cs1 | 0 | 0 | -7 | -1
CN(C)c1ccc(-c2nn3c(-c4ccccc4Cl)nnc3s2)cc1 | -2 | 16* | 30 | 2
CCN(CC)c1ccc(C(NC(=O)C(C)C)c2ccc3cccnc3c2O)cc1 (centres undefined) | . | . | -22 | .
N#Cc1c(F)cccc1NCc1cccnc1 | -4 | -2 | -46 | 1
CCOCCOC(=O)c1[nH]c2c(c1C)C(=O)CC(c1ccc(OC)c(OC)c1)C2 (centres undefined) | 3 | 3 | -3 | 2
CN1CCN(CC(=O)Nc2c(C#N)cnn2-c2ccccc2)CC1 | 0 | -1 | -25 | -1
CC(C)c1c(O)ccc2c1CC[C@H]1C(C)(C)CCC[C@]21C | . | . | -12 | .
CCCCn1c(NC(=O)c2ccc(F)cc2)c(C#N)c2nc3ccccc3nc21 | 22* | 5 | . | 14*
CC(C)C(=O)NC(c1cccc([N+](=O)[O-])c1)c1ccc2cccnc2c1O (centres undefined) | -1 | 17* | -9 | 2
O=C1/C(=C/c2ccc(F)cc2)SC(=S)N1CC(=O)N1CCCCC1c1cccnc1 (centres undefined) | -2 | 16* | -4 | 1
SMILES | NR2E3 ag-1 | PP1 inh | NR2E3 ag-2 | PP5 primary
CCC1=NN2C(=N)/C(=C/c3cc(C)n(Cc4ccccc4)c3C)C(=O)N=C2S1 | 1 | 16* | 20 | 2
O=C(NCCc1ccccc1)C1CCC(CNS(=O)(=O)c2ccccc2)CC1 (centres undefined) | 3 | 16* | 18 | 3
O=C(CCCN1C(=O)/C(=C\c2ccccc2)SC1=S)Nc1cccc(C(=O)O)c1 | 1 | 6 | -21 | -2
CCOc1ccc(/C=N/NC(=O)c2cc3c(OC)cccc3[nH]2)cc1 | -3 | 16* | -43 | -1
CC(=O)C1=C(O)C(=O)N(c2ccc(Br)cc2)C1c1cccc(F)c1 (centres undefined) | 10 | 16* | 20 | 2
NC(CCc1ccccc1)c1csc(NC(=O)NCC2CCCCC2)n1 (centres undefined) | . | . | 0 | .
COC(=O)c1ccc(C2Nc3ccc(/C(C)=N/NC(=O)C(OC)c4ccccc4)cc3C3C=CCC32)cc1 (centres undefined) | -1 | 21* | -19 | 3
O=C(O)c1cccc(NC(=S)N/N=C/c2ccccc2OCc2ccc(Br)cc2)c1 | 2 | 17* | -114 | -4
O=C(CN1C(=O)c2ccc([N+](=O)[O-])cc2C1=O)NCc1ccc(C(=O)O)cc1 | 4 | -1 | -12 | 1
O=C(CSCc1nc2c(nnn2Cc2ccc(F)cc2)c(=O)[nH]1)Nc1cccc(C(F)(F)F)c1 | -1 | 2 | 8 | 1
Cc1cc(C)c(Nc2cc(S(=O)(=O)O)c(N)c3c2C(=O)c2ccccc2C3=O)c(C)c1 | -22 | 25* | 23 | 8
CC(C)(C)NC(=O)CN(C(=O)c1snc(C(=O)NC2CCCCC2)c1N)c1ccccc1F | 1 | -2 | -9 | 0
CN(CCOc1ccc(Cl)cc1)C(=O)c1ccc(S(=O)(=O)N2CCOCC2)cc1 | 4 | -7 | -14 | -2
O=C(O)C1=C[C@H](c2ccc(F)cc2)C[C@H](OCCCCO)O1 | 1 | -1 | -11 | 1
Cc1cccc(C)c1-c1ccc(CN2C(CC(C)C)C(=O)N(Cc3cn(CCO)nn3)CCS2(=O)=O)cc1 (centres undefined) | . | . | -1 | .
O=C(Cc1cccc2ccccc12)Nc1ccc(-c2cc3ccccc3oc2=O)cc1 | 2 | 17* | 39 | 0
Cc1ccc(CN2C(=O)C3CCCN3c3ccc(S(=O)(=O)N4CCOCC4)cc32)cc1 (centres undefined) | 0 | 24* | . | -1
Cc1ccc(CN(C(=O)Cn2nnc3ccccc32)C(C(=O)NCc2ccco2)c2cccs2)cc1 (centres undefined) | 5 | 17* | -8 | 5
O=C(O)c1ccc(N=N/C(=N\Nc2ccc(C(=O)O)cc2)c2ccccc2)cc1 | 4 | 3 | -37 | 0
C/C(=N/Nc1ccnc2cc(Cl)ccc12)c1ccc(N)cc1 | 1 | 17* | 12 | 0
Nc1nc2nc(SCC(=O)N3CCCc4ccccc43)[nH]c2c(=O)[nH]1 | 2 | 15* | . | -1
Cc1cc(=O)[nH]c(SCc2ccc(Cl)cc2Cl)n1 | -2 | 0 | 21 | 1
CCOC(=O)CCCN1CC(O)=C(c2nc(-c3ccc(Cl)cc3)cs2)C1=N | 0 | 17* | -12 | 5
O=C(N/N=C/c1ccc(Cl)cc1)c1cc(-c2cccnc2)nc2ccccc12 | -3 | 17* | -6 | 2
CCOC(=O)N1CCN(C(=O)CCN2C(=O)/C(=C\c3cccc(OC)c3)SC2=S)CC1 | 0 | 1 | -21 | 0
Cc1cc(N)n2ncc(-c3ccccc3)c2n1 | -2 | 1 | -109 | 1
C[C@H](NC(=O)c1ccco1)C(=O)N1CCN(c2ccc(C(F)(F)F)cn2)CC1 | . | . | 3 | .
COc1ccc(-c2nc(SCc3ccccc3)n(S(C)(=O)=O)n2)cc1 | 5 | 2 | -23 | 11*
CCCOC(=O)c1ccc(NC(=O)COC)cc1 | 0 | 2 | -19 | 1
CCOc1ccc(C(=O)NCC2CCCN2S(=O)(=O)c2cccs2)cc1 (centres undefined) | -3 | -7 | -2 | 2
